These results are taken from ChEMBL document CHEMBL4480406, “Discovery of an SSTR2-Targeting Maytansinoid Conjugate (PEN-221) with Potent Activity in Vitro and in Vivo” (J Med Chem, 2019).

Where a SMILES comes first, the peptide text is derived from it. [ ]: non-standard residue; d: D form. The star is where a group is joined. Dolaproine = CO[C@@H]([C@@H]1CCCN1)[C@@H](C)C(=O)O; Dil = CC[C@H](C)[C@H](NC)[C@@H](CC(=O)O)OC; X1 = C[C@@H](N*)[C@@H](O)c1ccccc1; NMeV = CN[C@H](C(=O)O)C(C)C

The test system of series [1] is NCI-H524. The series can be described thus: Cytotoxicity in human NCI-H524 cells pre-incubated for 2 hrs followed by compound wash out and subsequently incubated for 70 hrs by Cell Titer Glo assay. It is filed as functional, cell-based. A digest of the protocol:
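Cells were then spun, washed with fresh medium, resuspended and grown a further 70 h. Proliferation was read by CellTiter-Glo luminescence, and % inhibition calculated relative to vehicle. IC50 came from a four-parameter nonlinear fit.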
Background: In ATP-based viability assays light output follows the ATP content of the culture.

The subject of series [2] is NCI-H524. As to the kind of experiment: Cytotoxicity in human NCI-H524 cells pre-incubated for 2 hrs in presence of 100 uM octreotide followed by compound wash out and subsequently incubated for 70 hrs by Cell Titer Glo assay. In kind it is functional, cell-based. A digest of the protocol:
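Octreotide receptor-blockade variant: NCI-H524 cells (5,000/well) were pretreated with octreotide acetate for 30 min, then given compound for 2 h in a ten-point three-fold series.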

Series [3] concerns the target Somatostatin receptor type 2 (Homo sapiens, UniProt P30874). The series can be described thus: Displacement of [125I]somatostatin from human SSTR2 expressed in CHO-K1 cell membranes after 240 mins. A digest of the protocol:
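Membranes from CHO-K1 cells stably expressing human SSTR2, prepared in modified HEPES pH 7.4. Nonspecific binding was defined with 1 µM somatostatin. Bound ligand was measured by filtration, 3 washes and counting. Six test concentrations were run, top 10 nM, in five-fold dilutions.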
For orientation: Loss of bound radioactivity is the signal in a displacement assay; it reports binding, not function.

Series [4] can be described thus: Drug uptake in tumor of CrTac:NCr-Foxn1nu mouse xenografted with human NCI-H69 cells assessed as DM1 level at 1 mg/kg, iv measured after 24 hrs by LC-MS/MS analysis relative to DM1 alone. It is filed as ADME, organism-based, Neoplasm. To be noted: in vivo. In short, it runs like this:
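NCI-H69 subcutaneous tumors of 250-600 mm3 in nude mice, groups of 3, dosed i.v. Free DM1 was given in 10% propylene glycol/WFI, conjugates in 10% propylene glycol/5 mM citrate pH 4. Tumors were excised at 24 h and homogenized 1:4 (w/v) in 0.1 M ammonium bicarbonate pH 8.0. Homogenate was reduced with TCEP in acetonitrile (15 min, 37 °C), capped with 0.2 M NEM (15 min, 37 °C), and DM1-NEM quantified by LC-MS/MS against standards in blank tumor homogenate. Values were normalized to DM1 dose.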
(In general: Xenograft models place foreign cells or tissue in a host animal.)

Chain of Somatostatin receptor type 2 (P30874 whole entry): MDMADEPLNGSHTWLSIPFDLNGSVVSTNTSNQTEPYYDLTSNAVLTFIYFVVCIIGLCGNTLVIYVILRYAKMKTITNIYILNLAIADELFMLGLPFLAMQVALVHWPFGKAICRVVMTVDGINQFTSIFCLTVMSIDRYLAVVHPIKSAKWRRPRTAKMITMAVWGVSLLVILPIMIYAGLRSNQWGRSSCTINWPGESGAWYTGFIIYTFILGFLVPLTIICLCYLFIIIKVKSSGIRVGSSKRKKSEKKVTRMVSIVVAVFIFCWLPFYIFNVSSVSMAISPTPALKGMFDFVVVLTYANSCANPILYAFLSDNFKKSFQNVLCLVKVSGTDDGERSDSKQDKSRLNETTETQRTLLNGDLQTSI

Broadly, the IC50 is the concentration that inhibits the measured activity by half. A word on the Ki: it is the dissociation constant of the complex between target and ligand, obtained from inhibition or displacement. Lower therefore signals tighter binding. For the molecule `COc1cc2cc(c1Cl)N(C)C(=O)C[C@H](OC(=O)[C@H](C)N(C)C(=O)CCSC1CC(=O)N(CCCNC(=O)CNC(=O)[C@H](CC(C)C)NC(=O)[C@H](Cc3ccccc3)NC(=O)CNC(=O)CCCCCN3C(=O)CC(SCCCN[C@H](Cc4ccccc4)C(=O)N[C@H]4CSSC[C@@H](C(=O)N[C@H](CO)[C@@H](C)O)NC(=O)[C@H]([C@@H](C)O)NC(=O)[C@H](CCCCN)NC(=O)[C@@H](Cc5c[nH]c6ccccc56)NC(=O)[C@H](Cc5ccccc5)NC4=O)C3=O)C1=O)[C@@]1(C)O[C@H]1[C@H](C)[C@@H]1C[C@@](O)(NC(=O)O1)[C@H](OC)/C=C/C=C(\C)C2` (stereo partly drawn), the results for the IC50 in the series with NCI-H524 [1] and in the series on NCI-H524 [2] were 75 nM and 202 nM, respectively. Further, the Ki in series [3] is 0.14 nM.
Taken in the same sequence, the figures for `COc1cc2cc(c1Cl)N(C)C(=O)C[C@H](OC(=O)[C@H](C)N(C)C(=O)CCSSCCNC(=O)[C@@H]1CSSC[C@H](NC(=O)[C@H](N)Cc3ccccc3)C(=O)N[C@@H](Cc3ccc(O)cc3)C(=O)N[C@H](Cc3c[nH]c4ccccc34)C(=O)N[C@@H](CCCCN)C(=O)N[C@@H]([C@@H](C)O)C(=O)N1)[C@@]1(C)O[C@H]1[C@H](C)[C@@H]1C[C@@](O)(NC(=O)O1)[C@H](OC)/C=C/C=C(\C)C2` were 10 nM, 692 nM and 0.061 nM.
The corresponding values for `COc1cc2cc(c1Cl)N(C)C(=O)C[C@H](OC(=O)[C@H](C)N(C)C(=O)CCC(C)(C)SSC[C@H](NC(=O)[C@@H]1CSSC[C@H](NC(=O)[C@H](N)Cc3ccccc3)C(=O)N[C@@H](Cc3ccc(O)cc3)C(=O)N[C@H](Cc3c[nH]c4ccccc34)C(=O)N[C@@H](CCCCN)C(=O)N[C@@H]([C@@H](C)O)C(=O)N1)C(N)=O)[C@@]1(C)O[C@H]1[C@H](C)[C@@H]1C[C@@](O)(NC(=O)O1)[C@H](OC)/C=C/C=C(\C)C2` are 27 nM, 581 nM and 0.075 nM.
For `COc1cc2cc(c1Cl)N(C)C(=O)C[C@H](OC(=O)[C@H](C)N(C)C(=O)CCS)[C@@]1(C)O[C@H]1[C@H](C)[C@@H]1C[C@@](O)(NC(=O)O1)[C@H](OC)/C=C/C=C(\C)C2`, the IC50 in the series on NCI-H524 [1] is 11 nM.
On to `CO[C@H]1C(=O)[C@]2(C)[C@@H](OC)C[C@H]3OC[C@@]3(OC(C)=O)[C@H]2[C@H](OC(=O)c2ccccc2)[C@]2(O)C[C@H](OC(=O)[C@H](OC(=O)OCCSSCCCN[C@H](Cc3ccccc3)C(=O)N[C@H]3CSSC[C@@H](C(=O)N[C@H](CO)[C@@H](C)O)NC(=O)[C@H]([C@@H](C)O)NC(=O)[C@H](CCCCN)NC(=O)[C@@H](Cc4c[nH]c5ccccc45)NC(=O)[C@H](Cc4ccccc4)NC3=O)[C@@H](NC(=O)OC(C)(C)C)c3ccccc3)C(C)=C1C2(C)C`, for which the IC50 in the series with NCI-H524 [1] amounted to 150 nM; in the series with NCI-H524 [2], 157 nM. The Ki in series [3] worked out at 0.77 nM.
Taken in the same sequence, the figures for `CC[C@H](C)[C@@H]([C@@H](CC(=O)N1CCC[C@H]1[C@H](OC)[C@@H](C)C(=O)N[C@H](C)[C@@H](O)c1ccccc1)OC)N(C)C(=O)[C@@H](NC(=O)[C@H](C(C)C)N(C)C(=O)OCCSSCCCN[C@H](Cc1ccccc1)C(=O)N[C@H]1CSSC[C@@H](C(=O)N[C@H](CO)[C@@H](C)O)NC(=O)[C@H]([C@@H](C)O)NC(=O)[C@H](CCCCN)NC(=O)[C@@H](Cc2c[nH]c3ccccc23)NC(=O)[C@H](Cc2ccccc2)NC1=O)C(C)C` were 1470 nM, 560 nM and 0.26 nM.
In the case of `COc1cc2cc(c1Cl)N(C)C(=O)C[C@H](OC(=O)[C@H](C)N(C)C(=O)CCSSCCCN[C@H](Cc1ccccc1)C(=O)N[C@H]1CSSC[C@@H](C(=O)N[C@H](CO)[C@@H](C)O)NC(=O)[C@H]([C@@H](C)O)NC(=O)[C@H](CCCCN)NC(=O)[C@@H](Cc3c[nH]c4ccccc34)NC(=O)[C@H](Cc3ccccc3)NC1=O)[C@@]1(C)O[C@H]1[C@H](C)[C@@H]1C[C@@](O)(NC(=O)O1)[C@H](OC)/C=C/C=C(\C)C2`, the values for the IC50 in the series with NCI-H524 [1] and in the series with NCI-H524 [2] were 30 nM and 221 nM, respectively. Besides, the Drug uptake entry in series [4] is “Active”. Moreover, affinity in series [3] was put at a Ki of 0.12 nM.
As for `COc1cc2cc(c1Cl)N(C)C(=O)C[C@H](OC(=O)[C@H](C)N(C)C(=O)CCSSCCNC(=O)[C@@H](NC(=O)[C@@H]1CSSC[C@H](NC(=O)[C@H](N)Cc3ccccc3)C(=O)N[C@@H](Cc3ccc(O)cc3)C(=O)N[C@H](Cc3c[nH]c4ccccc34)C(=O)N[C@@H](CCCCN)C(=O)N[C@@H]([C@@H](C)O)C(=O)N1)[C@@H](C)O)[C@@]1(C)O[C@H]1[C@H](C)[C@@H]1C[C@@](O)(NC(=O)O1)[C@H](OC)/C=C/C=C(\C)C2`, the IC50 with NCI-H524 [1] was 44 nM; in the series on NCI-H524 [2] it was 528 nM. The Drug uptake result in series [4] is “Active”.
Consider `COc1cc2cc(c1Cl)N(C)C(=O)C[C@H](OC(=O)[C@H](C)N(C)C(=O)CCSSCCC(=O)NCCCC[C@H]1C(=O)N[C@@H](Cc3ccc(O)cc3)C(=O)N[C@H](Cc3c[nH]c4ccccc34)C(=O)N[C@@H](CCCCN)C(=O)N[C@@H]([C@@H](C)O)C(=O)N[C@@H](Cc3ccccc3)C(=O)N1C)[C@@]1(C)O[C@H]1[C@H](C)[C@@H]1C[C@@](O)(NC(=O)O1)[C@H](OC)/C=C/C=C(\C)C2`, for which the IC50 turned out to be 60 nM in the series with NCI-H524 [1] and 865 nM in the series with NCI-H524 [2]. In series [3], this molecule yielded a Ki of 0.1 nM.
`CC[C@H](C)[C@@H]([C@@H](CC(=O)N1CCC[C@H]1[C@H](OC)[C@@H](C)C(=O)N[C@H](C)[C@@H](O)c1ccccc1)OC)N(C)C(=O)[C@@H](NC(=O)[C@@H](NC)C(C)C)C(C)C` (H-[NMeV]V[Dil][Dolaproine]-X1) showed an IC50 with NCI-H524 [1] of 3.7 nM.
Still for that read-out and setting: as for `CO[C@H]1C(=O)[C@]2(C)[C@@H](OC)C[C@H]3OC[C@@]3(OC(C)=O)[C@H]2[C@H](OC(=O)c2ccccc2)[C@]2(O)C[C@H](OC(=O)[C@H](O)[C@@H](NC(=O)OC(C)(C)C)c3ccccc3)C(C)=C1C2(C)C` [CABAZITAXEL], the figure is 0.26 nM.
Regarding `COc1cc2cc(c1Cl)N(C)C(=O)C[C@H](OC(=O)[C@H](C)N(C)C(=O)CCSSC[C@@H](CO)NC(=O)[C@@H]1CSSC[C@H](NC(=O)[C@H](N)Cc3ccccc3)C(=O)N[C@@H](Cc3ccc(O)cc3)C(=O)N[C@H](Cc3c[nH]c4ccccc34)C(=O)N[C@@H](CCCCN)C(=O)N[C@@H]([C@@H](C)O)C(=O)N1)[C@@]1(C)O[C@H]1[C@H](C)[C@@H]1C[C@@](O)(NC(=O)O1)[C@H](OC)/C=C/C=C(\C)C2`, the values for the IC50 in the series with NCI-H524 [1] and in the series with NCI-H524 [2] were 42 nM and 1390 nM, respectively. This molecule also gave a Ki in series [3] of 0.018 nM.
Turning to `COc1cc2cc(c1Cl)N(C)C(=O)C[C@H](OC(=O)[C@H](C)N(C)C(=O)CCSSC[C@H](NC(=O)[C@@H]1CSSC[C@H](NC(=O)[C@H](N)Cc3ccccc3)C(=O)N[C@@H](Cc3ccc(O)cc3)C(=O)N[C@H](Cc3c[nH]c4ccccc34)C(=O)N[C@@H](CCCCN)C(=O)N[C@@H]([C@@H](C)O)C(=O)N1)C(=O)O)[C@@]1(C)O[C@H]1[C@H](C)[C@@H]1C[C@@](O)(NC(=O)O1)[C@H](OC)/C=C/C=C(\C)C2`, the IC50 was found to be 183 nM in the series on NCI-H524 [1] and 1600 nM in the series with NCI-H524 [2]. In series [3], the affinity corresponds to a Ki of 0.013 nM.
Taken in the same sequence, the figures for `COc1cc2cc(c1Cl)N(C)C(=O)C[C@H](OC(=O)[C@H](C)N(C)C(=O)CCSC1CC(=O)N(CC(=O)NC[C@H](NC(=O)[C@@H]3CSSC[C@H](NC(=O)[C@H](N)Cc4ccccc4)C(=O)N[C@@H](Cc4ccc(O)cc4)C(=O)N[C@H](Cc4c[nH]c5ccccc45)C(=O)N[C@@H](CCCCN)C(=O)N[C@@H]([C@@H](C)O)C(=O)N3)C(N)=O)C1=O)[C@@]1(C)O[C@H]1[C@H](C)[C@@H]1C[C@@](O)(NC(=O)O1)[C@H](OC)/C=C/C=C(\C)C2` (stereo partly drawn) were 91 nM, 2520 nM and 0.14 nM.
Taken in the same sequence, the figures for `CC[C@H](C)[C@@H]([C@@H](CC(=O)N1CCC[C@H]1[C@H](OC)[C@@H](C)C(=O)N[C@H](C)[C@@H](O)c1ccccc1)OC)N(C)C(=O)[C@@H](NC(=O)[C@H](C(C)C)N(C)C(=O)OCCSSC[C@H](NC(=O)[C@@H]1CSSC[C@H](NC(=O)[C@H](N)Cc2ccccc2)C(=O)N[C@@H](Cc2ccc(O)cc2)C(=O)N[C@H](Cc2c[nH]c3ccccc23)C(=O)N[C@@H](CCCCN)C(=O)N[C@@H]([C@@H](C)O)C(=O)N1)C(N)=O)C(C)C` were 1260 nM, 1430 nM and 0.18 nM.
Regarding `COc1cc2cc(c1Cl)N(C)C(=O)C[C@H](OC(=O)[C@H](C)N(C)C(=O)CCSSCCCN[C@H](Cc1ccccc1)C(=O)N[C@H]1CSSC[C@@H](C(=O)N[C@H](C(=O)O)[C@@H](C)O)NC(=O)[C@H]([C@@H](C)O)NC(=O)[C@H](CCCCN)NC(=O)[C@@H](Cc3c[nH]c4ccccc34)NC(=O)[C@H](Cc3ccc(O)cc3)NC1=O)[C@@]1(C)O[C@H]1[C@H](C)[C@@H]1C[C@@](O)(NC(=O)O1)[C@H](OC)/C=C/C=C(\C)C2`, the IC50 in the series with NCI-H524 [1] amounted to 19 nM; in the series with NCI-H524 [2], 757 nM. In series [4], the Drug uptake result is on record as “Active”.
